Test results: ChEMBL document CHEMBL1145465, “PhoU is a persistence switch involved in persister formation and tolerance to multiple antibiotics and stresses in Escherichia coli” (2007)

Experiments:
Escherichia coli [1] = assay: Antibacterial activity against Escherichia coli K12 containing PhoU mutant assessed as cell count in stationary phase at 3 ug/ml after 1 day; assay type: functional
Procedure, shortened: (§1)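 Log-phase or stationary-phase cultures were exposed to ampicillin (100 μg/ml) or norfloxacin (3 μg/ml) in MOPS minimal medium, pH 5.0, at 37°C without shaking, for 5 h to 10 days. Aliquots were saline-washed and plated on LB for CFU/ml.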

Escherichia coli [2] = assay: Antibacterial activity against Escherichia coli K12 PhoU wild type W3110 assessed as cell count in log phase at 3 ug/ml after 3 days; assay type: functional; procedure, shortened: as §1
Escherichia coli [3] = assay: Antibacterial activity against Escherichia coli K12 containing deletion deltaphoU mutant assessed as cell count in stationary phase at 3 ug/ml after 3 days; assay type: functional
Procedure, shortened: (§2)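 Log-phase or stationary-phase cultures of the ΔphoU deletion mutant (Datsenko–Wanner construction) were exposed to norfloxacin 3 μg/ml in MOPS minimal medium, pH 5.0, at 37°C without shaking, for up to 10 days. Sampled aliquots were washed in saline and plated on LB agar for CFU/ml.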

Escherichia coli [4] = assay: Antibacterial activity against Escherichia coli K12 mutant JHU313 containing plasmid PhoU at 2 ug/ml after 48 hrs by disc diffusion method; assay type: functional
Procedure, shortened: (§3)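 Kirby-Bauer disc assay: log-phase LB culture was spread on LB agar for confluent growth. 7-mm nitrocellulose discs were soaked in antibiotic at the listed concentration and placed on the agar. After 48 h at 37°C, the diameter of the inhibition zone was measured in mm.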

Escherichia coli [5] = assay: Antibacterial activity against Escherichia coli K12 PhoU wild type W3110 at 4 ug/ml after 48 hrs by disc diffusion method; assay type: functional
Procedure, shortened: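 Kirby-Bauer disc assay. Log-phase LB culture (10⁸ bacteria) was spread for confluent growth on LB agar. 7 mm nitrocellulose discs soaked in antibiotic at the listed concentrations were laid on the agar. Inhibition zone diameter (mm) was measured after 48 h at 37°C.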

Escherichia coli [6] = assay: Antibacterial activity against Escherichia coli K12 containing deletion deltaphoU mutant assessed as cell count in log phase at 3 ug/ml after 1 week; assay type: functional; procedure, shortened: as §2
Escherichia coli [7] = assay: Antibacterial activity against Escherichia coli K12 mutant JHU313 containing plasmid vector at 2 ug/ml after 48 hrs by disc diffusion method; assay type: functional; procedure, shortened: as §3
Escherichia coli [8] = assay: Antibacterial activity against Escherichia coli K12 mutant JHU313 at 0.5 ug/ml after 48 hrs by disc diffusion method; assay type: functional; procedure, shortened: as §3
Escherichia coli [9] = assay: Antibacterial activity against Escherichia coli K12 mutant JHU313 containing plasmid PhoU at 0.5 ug/ml after 48 hrs by disc diffusion method; assay type: functional; procedure, shortened: as §3
Escherichia coli [10] = assay: Antibacterial activity against Escherichia coli K12 mutant JHU313 containing plasmid vector at 0.5 ug/ml after 48 hrs by disc diffusion method; assay type: functional; procedure, shortened: as §3
Escherichia coli [11] = assay: Antibacterial activity against Escherichia coli K12 mutant JHU313 containing plasmid PhoU at 0.1 ug/ml after 48 hrs by disc diffusion method; assay type: functional; procedure, shortened: as §3
Escherichia coli [12] = assay: Antibacterial activity against Escherichia coli K12 containing PhoU mutant assessed as cell count in log phase at 3 ug/ml after 5 hrs; assay type: functional; procedure, shortened: as §1
Escherichia coli [13] = assay: Antibacterial activity against Escherichia coli K12 PhoU wild type W3110 assessed as cell count in log phase at 3 ug/ml after 10 days; assay type: functional; procedure, shortened: as §1
Escherichia coli [14] = assay: Antibacterial activity against Escherichia coli K12 containing PhoU mutant assessed as cell count in stationary phase at 3 ug/ml after 10 days; assay type: functional; procedure, shortened: as §1
Escherichia coli [15] = assay: Antibacterial activity against Escherichia coli K12 PhoU wild type W3110 at 1.5 ug/ml after 48 hrs by disc diffusion method; assay type: functional
Procedure, shortened: (§4)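 Kirby-Bauer disc assay. Log-phase LB broth culture (10⁸ bacteria) was spread on LB agar for confluent growth. 7 mm nitrocellulose discs soaked in antibiotic solution at the listed concentration were placed on the agar. Inhibition zone diameter (mm) was measured after 48 h at 37°C.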

Escherichia coli [16] = assay: Antibacterial activity against Escherichia coli K12 containing PhoU mutant assessed as cell count in stationary phase at 100 ug/ml after 1 day; assay type: functional; procedure, shortened: as §1
Escherichia coli [17] = assay: Antibacterial activity against Escherichia coli K12 PhoU wild type W3110 assessed as cell count in log phase at 100 ug/ml after 3 days; assay type: functional
Procedure, shortened: (§5)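 Log-phase or stationary-phase cultures exposed to ampicillin 100 μg/ml in MOPS minimal medium (pH 5.0) at 37°C without shaking, for 5 h up to 10 days. Aliquots were taken at each time point, washed in saline and plated on LB plates for viable CFU/ml.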

Escherichia coli [18] = assay: Antibacterial activity against Escherichia coli K12 PhoU wild type W3110 assessed as cell count in stationary phase at 100 ug/ml after 5 days; assay type: functional; procedure, shortened: as §5
Escherichia coli [19] = assay: Antibacterial activity against Escherichia coli K12 containing deletion deltaphoBR mutant assessed as cell count in stationary phase at 100 ug/ml after 24 hrs; assay type: functional
Procedure, shortened: (§6)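 Deletion mutants were made by the Datsenko–Wanner method. Log-phase or stationary-phase cultures were exposed to ampicillin at 100 μg/ml. CFU/ml was determined at the start and after 5, 24 and 72 h of exposure.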

Escherichia coli [20] = assay: Antibacterial activity against Escherichia coli K12 containing deletion deltahipA mutant assessed as cell count in log phase at 100 ug/ml after 24 hrs; assay type: functional; procedure, shortened: as §6
Escherichia coli [21] = assay: Antibacterial activity against Escherichia coli K12 mutant JHU313 at 100 ug/ml after 48 hrs by disc diffusion method; assay type: functional; procedure, shortened: as §3
Escherichia coli [22] = assay: Antibacterial activity against Escherichia coli K12 mutant JHU313 containing plasmid vector at 100 ug/ml after 48 hrs by disc diffusion method; assay type: functional; procedure, shortened: as §3
Escherichia coli [23] = assay: Antibacterial activity against Escherichia coli K12 PhoU wild type W3110 at 25 ug/ml after 48 hrs by disc diffusion method; assay type: functional; procedure, shortened: as §4
Escherichia coli [24] = assay: Antibacterial activity against Escherichia coli K12 PhoU wild type W3110 assessed as cell count in stationary phase at 100 ug/ml after 5 hrs; assay type: functional; procedure, shortened: as §5
Escherichia coli [25] = assay: Antibacterial activity against Escherichia coli K12 PhoU wild type W3110 assessed as cell count in log phase at 100 ug/ml after 10 days; assay type: functional; procedure, shortened: as §1
Escherichia coli [26] = assay: Antibacterial activity against Escherichia coli K12 PhoU wild type W3110 assessed as cell count in stationary phase at 100 ug/ml after 10 days; assay type: functional; procedure, shortened: as §5
Escherichia coli [27] = assay: Antibacterial activity against Escherichia coli K12 containing deletion deltaphoB mutant assessed as cell count in log phase at 100 ug/ml after 5 hrs; assay type: functional; procedure, shortened: as §6
Escherichia coli [28] = assay: Antibacterial activity against Escherichia coli K12 containing deletion deltaphoB mutant assessed as cell count in stationary phase at 100 ug/ml after 5 hrs; assay type: functional; procedure, shortened: as §6
Escherichia coli [29] = assay: Antibacterial activity against Escherichia coli K12 containing deletion deltaphoR mutant assessed as cell count in log phase at 100 ug/ml after 5 hrs; assay type: functional
Procedure, shortened: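 Wild-type W3110-derived deletion mutants were made by the Datsenko–Wanner method. Log-phase or stationary-phase cultures were exposed to ampicillin 100 μg/ml in MOPS minimal medium at pH 5.0, at 37°C without shaking. Aliquots were taken at set times, washed in saline and plated on LB for viable CFU/ml.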

Escherichia coli [30] = assay: Antibacterial activity against Escherichia coli K12 containing deletion deltaphoB mutant assessed as cell count in log phase at 100 ug/ml after 24 hrs; assay type: functional; procedure, shortened: as §6
Escherichia coli [31] = assay: Antibacterial activity against Escherichia coli K12 mutant JHU313 assessed as cell count at 100 ug/ml

With CCn1cc(C(=O)O)c(=O)c2cc(F)c(N3CCNCC3)cc21 [NORFLOXACIN] the CFU (Escherichia coli [1]) was 4.5 10^7/ml, the CFU (Escherichia coli [2]) was 5 10^4/ml and the CFU (Escherichia coli [3]) was 3 10^5/ml. It also gave an inhibition zone (IZ) (Escherichia coli [4]) of 35 mm, an inhibition zone (IZ) (Escherichia coli [5]) of 32 mm and a CFU (Escherichia coli [6]) of 0 mL⁻¹. For the same molecule, the inhibition zone (IZ) (Escherichia coli [7]) was 40 mm, the inhibition zone (IZ) (Escherichia coli [8]) was 30 mm and the inhibition zone (IZ) (Escherichia coli [9]) was 31 mm. The inhibition zone (IZ) (Escherichia coli [10]) was 35 mm, the inhibition zone (IZ) (Escherichia coli [11]) was 27 mm and the CFU (Escherichia coli [12]) was 2 10^7/ml. It also gave a CFU (Escherichia coli [13]) of 0 mL⁻¹ and a CFU (Escherichia coli [14]) of 0 mL⁻¹.

CC1(C)S[C@@H]2[C@H](NC(=O)[C@H](N)c3ccccc3)C(=O)N2[C@H]1C(=O)O [AMPICILLIN] was tested, and the inhibition zone (IZ) (Escherichia coli [15]) was 21 mm, the CFU (Escherichia coli [16]) was 1 10^7/ml and the CFU (Escherichia coli [17]) was 0 mL⁻¹. The CFU (Escherichia coli [18]) was 3 10^7/ml, the CFU (Escherichia coli [19]) was 1.7 10^9/ml and the CFU (Escherichia coli [20]) was 1 10^3/ml. It also gave an inhibition zone (IZ) (Escherichia coli [21]) of 40 mm, an inhibition zone (IZ) (Escherichia coli [22]) of 45 mm and an inhibition zone (IZ) (Escherichia coli [23]) of 28 mm. The CFU (Escherichia coli [24]) was 5 10^9/ml, the CFU (Escherichia coli [25]) was 0 mL⁻¹ and the CFU (Escherichia coli [26]) was 2 10^5/ml. For the same molecule, the CFU (Escherichia coli [27]) was 6 10^3/ml, the CFU (Escherichia coli [28]) was 4 10^9/ml and the CFU (Escherichia coli [29]) was 1 10^3/ml. The CFU (Escherichia coli [30]) was 1 10^2/ml and the CFU (Escherichia coli [31]) was 1.4 10^7/ml.
